Results from ChEMBL document CHEMBL1140127, “Enantiomeric propanolamines as selective N-methyl-D-aspartate 2B receptor antagonists” (J Med Chem, 2008).
Activity calls are given as the source filed them.

Assays:
[1] = molecular target: Sodium-dependent serotonin transporter (Homo sapiens, UniProt P31645); assay: Binding affinity to serotonin transporter
[2] = molecular target: Voltage-gated inwardly rectifying potassium channel KCNH2 (Homo sapiens, UniProt Q12809); assay: (§1) Displacement of [3H]astemizole from human ERG expressed in HEK293 cells
Chain of Voltage-gated inwardly rectifying potassium channel KCNH2 (Q12809 whole entry): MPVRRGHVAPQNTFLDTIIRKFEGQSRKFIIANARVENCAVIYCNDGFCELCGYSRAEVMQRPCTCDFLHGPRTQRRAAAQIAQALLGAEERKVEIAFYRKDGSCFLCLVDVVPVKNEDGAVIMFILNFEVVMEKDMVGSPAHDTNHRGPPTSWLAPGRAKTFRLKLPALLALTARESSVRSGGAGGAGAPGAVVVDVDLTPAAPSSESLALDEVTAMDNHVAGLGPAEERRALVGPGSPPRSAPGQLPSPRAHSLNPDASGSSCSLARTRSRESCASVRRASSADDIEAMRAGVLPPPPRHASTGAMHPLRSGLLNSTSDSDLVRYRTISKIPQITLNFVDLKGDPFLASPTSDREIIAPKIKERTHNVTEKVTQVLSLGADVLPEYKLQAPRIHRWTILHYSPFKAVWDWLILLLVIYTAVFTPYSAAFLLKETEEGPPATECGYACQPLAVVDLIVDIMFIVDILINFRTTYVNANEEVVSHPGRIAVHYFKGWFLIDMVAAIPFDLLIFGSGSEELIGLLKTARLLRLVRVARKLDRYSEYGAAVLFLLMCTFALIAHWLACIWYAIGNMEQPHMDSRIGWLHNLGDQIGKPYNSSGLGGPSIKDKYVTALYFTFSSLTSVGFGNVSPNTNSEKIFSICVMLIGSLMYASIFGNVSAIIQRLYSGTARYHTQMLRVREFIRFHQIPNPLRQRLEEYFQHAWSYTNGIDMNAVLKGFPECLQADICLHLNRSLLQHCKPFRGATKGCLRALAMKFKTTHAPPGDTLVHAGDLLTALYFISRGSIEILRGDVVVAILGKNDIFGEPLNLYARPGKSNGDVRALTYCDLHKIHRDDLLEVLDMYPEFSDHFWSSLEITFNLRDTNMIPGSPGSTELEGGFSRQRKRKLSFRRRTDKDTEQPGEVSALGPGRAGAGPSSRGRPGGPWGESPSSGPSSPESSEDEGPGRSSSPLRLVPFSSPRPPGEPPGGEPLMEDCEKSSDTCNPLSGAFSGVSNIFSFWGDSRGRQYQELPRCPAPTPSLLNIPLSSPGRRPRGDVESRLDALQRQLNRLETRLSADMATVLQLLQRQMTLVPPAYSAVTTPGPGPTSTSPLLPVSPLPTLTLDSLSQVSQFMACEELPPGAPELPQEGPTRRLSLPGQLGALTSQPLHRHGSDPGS

hERG (KCNH2) = hERG (KCNH2) (Homo sapiens, UniProt Q12809); assay: as §1; conditions: human, HEK293 cells expressing human ERG, probe [3H]astemizole
Chain of hERG (KCNH2) (Q12809 whole entry): as above

[3] = molecular target: Glutamate receptor 4 (Rattus norvegicus) (UniProt P19493); assay: Inhibition of rat recombinant GluR4 expressed in Xenopus oocytes assessed as inhibition of kainate-induced evoked current at 3 uM by two electrode voltage clamp method; format: cell-based; conditions: Oocyte
Procedure, shortened: (§2)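 Xenopus oocytes injected with 5–10 ng rat receptor cRNA and kept in Barth's solution at 18 °C. Two-electrode voltage clamp at −40 mV and 23 °C, 2–7 days after injection, in 90 NaCl/1 KCl/10 HEPES/0.5 BaCl2 mM at pH 7.3 or 7.6. Agonists: 50 μM kainate for GluR3, GluR4 and GluR2/3; 3 nM domoate for GluR6; 100 μM AMPA for GluR6/KA1. Current expressed as % of control; paired t test.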

[4] = molecular target: Ionotropic glutamate receptor NMDA 1/2D (Rattus norvegicus) (UniProt P35439+Q62645); assay: Inhibition of rat recombinant NR1/NR2D receptor expressed in Xenopus oocytes assessed as inhibition of glutamate and glycine-induced evoked current at 3uM by two electrode voltage clamp method; format: cell-based; conditions: Oocyte
[5] = molecular target: Glutamate receptor 3 (Rattus norvegicus) (UniProt P19492); assay: Inhibition of rat recombinant GluR3 expressed in Xenopus oocytes assessed as inhibition of kainate-induced evoked current at 3 uM by two electrode voltage clamp method; format: cell-based; conditions: Oocyte; procedure, shortened: as §2
[6] = molecular target: Glutamate NMDA receptor; Grin1/Grin2a (Rattus norvegicus) (UniProt P35439+Q00959); assay: Inhibition of rat recombinant NR1/NR2A receptor expressed in Xenopus oocytes assessed as inhibition of glutamate and glycine-induced evoked current at 3uM by two electrode voltage clamp method; format: cell-based; conditions: Oocyte
Plasma = assay: Half life in rat plasma at 30 mg/kg, ip by LC-MS/MS analysis; format: ADME, organism-based; design: dose 30 mg/kg, route intraperitoneal; conditions: in vivo
Procedure, shortened: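 Fasted rats (n = 3 per dose) given 30 mg/kg ip in 2% dimethyl acetamide/98% 5% hydroxypropyl cyclodextrin. Plasma sampled at several time points up to 240 min and extracted with 5 volumes of cold acetonitrile. Parent compound measured by LC-MS/MS (MRM) against a standard curve to give plasma t1/2.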

Mus musculus [7] = assay: Effect on motor coordination in mouse at 30 mg/kg, ip administered 20 mins prior to test after 5 days by rotarod test; format: ADME, organism-based; design: dose 30 mg/kg, route intraperitoneal; conditions: in vivo, 120 h
Procedure, shortened: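 Accelerating rotorod: mice held 10 s at 5 rpm, then accelerated from 5 to 35 rpm over 5 min; latency to fall recorded by light sensor. Four trials per day for 5 days, 25 min between trials. On day 5, mice were randomized and given a 5 mL/kg ip injection in 25% DMSO/75% saline 20 min before the first trial. Operator blinded; ANOVA with Dunnett's post hoc test.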

[8] = molecular target: Glutamate receptor ionotropic, kainate 2 (Rattus norvegicus) (UniProt P42260); assay: Inhibition of rat recombinant GluR6/KA1 expressed in Xenopus oocytes assessed as inhibition of AMPA-induced evoked current at 3 uM by two electrode voltage clamp method; format: cell-based; conditions: Oocyte; procedure, shortened: as §2
[9] = molecular target: Glutamate NMDA receptor; GRIN1/GRIN2B (Homo sapiens) (UniProt Q05586+Q13224); assay: Inhibition of human NR1/NR2B receptor
Rattus norvegicus = assay: Anticonvulsant activity in Sprague-Dawley rat assessed as inhibition of electroshock-induced tonic hind limb extension at 30 mg/kg, ip administered 30 mins before electroshock; format: functional, organism-based; design: dose 30 mg/kg; conditions: Hindlimb
Procedure, shortened: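 Male Sprague–Dawley rats, 100–125 g, with 1% lidocaine dropped into each conjunctiva before maximal electroshock. Compound given ip in DMSO 30 min before the stimulus. Tested on three consecutive days: untreated on days 1 and 3, compound on day 2. Duration of tonic hind limb extension scored visually. Vehicle served as negative control and carbamazepine 60 mg/kg as positive control. ANOVA with Bonferroni post hoc test.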

[10] = molecular target: Glutamate NMDA receptor; Grin1/Grin2c (Rattus norvegicus) (UniProt P35439+Q00961); assay: Inhibition of rat recombinant NR1/NR2C receptor expressed in Xenopus oocytes assessed as inhibition of glutamate and glycine-induced evoked current at 3uM by two electrode voltage clamp method; format: cell-based; conditions: Oocyte
[11] = Protein binding in mouse plasma; format: ADME, cell-free; conditions: read-out: PPB (converted)
Mus musculus [12] = assay: Plasma concentration in C57BL/6 mouse at 30 mg/kg, ip; format: ADME, organism-based; design: dose 30 mg/kg, route intraperitoneal; conditions: in vivo
[13] = Inhibition of N-type calcium channel
[14] = molecular target: Adrenergic receptor alpha-2 (Rattus norvegicus, UniProt P22086+P19328+P22909); assay: Binding affinity to alpha2 adrenergic receptor in rat brain; format: tissue-based
[15] = Inhibition of sodium channel
Procedure, shortened: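 Rat cortical neurons cultured from E17 embryos and recorded at 5–10 days by whole-cell patch clamp at 23 °C. Holding −60 mV with 100 ms steps, in the presence of bicuculline, CNQX and DL-APV. Tetrodotoxin-sensitive Na+ current measured at −10 mV; mean compared by paired t test.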

Neuron [16] = assay: Inhibition of voltage-gated potassium current in E17 Sprague-Dawley rat neurons at 3 uM by whole cell patch clamp method; format: functional
Cortical neurone = assay: Neuroprotective effect against NMDA-induced toxicity in Sprague-Dawley rat cultured cortical neurons assessed as LDH release pretreated 15 mins before NMDA treatment assessed after 16 to 24 hrs by spectrophotometry; format: functional
Procedure, shortened: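 Rat cortical cultures (E16–E19) used at 9–12 days. Cells pretreated 15 min in ACSF at pH 7.6, then exposed 10 min at room temperature to 100 μM NMDA plus 10 μM glycine with compound present. Washed with D-APV/CNQX. LDH release measured 16–24 h later as a fraction of total. Scaled between the D-APV minimum and the NMDA maximum; cultures with <10% death discarded.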

Mus musculus [17] = species on record: Mus musculus; conditions: 3 uM
[18] = Inhibition of L-type calcium channel
Mus musculus [19] = assay: Neuroprotective effect against middle cerebral artery occlusion-induced transient focal ischemia in C57BL/6 mouse at 30 mg/kg, ip administered 30 mins before occlusion; format: functional; conditions: route intraperitoneal
Procedure, shortened: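 Male C57BL/6 mice, 3–5 months, under 2% isoflurane at 37 °C. Left MCA occluded with an intraluminal suture for 30 min, confirmed by laser Doppler flow below 20%. Injection ip (10 mL/kg) given 30 min before occlusion. After 24 h, brains cut into 2 mm sections and stained with 2% TTC; infarct volume thresholded and edema-corrected. Operator blinded; Mann–Whitney test.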

[20] = molecular target: Sodium-dependent dopamine transporter (Homo sapiens, UniProt Q01959); assay: Binding affinity to dopamine transporter
Chain of Sodium-dependent dopamine transporter (Q01959 whole entry): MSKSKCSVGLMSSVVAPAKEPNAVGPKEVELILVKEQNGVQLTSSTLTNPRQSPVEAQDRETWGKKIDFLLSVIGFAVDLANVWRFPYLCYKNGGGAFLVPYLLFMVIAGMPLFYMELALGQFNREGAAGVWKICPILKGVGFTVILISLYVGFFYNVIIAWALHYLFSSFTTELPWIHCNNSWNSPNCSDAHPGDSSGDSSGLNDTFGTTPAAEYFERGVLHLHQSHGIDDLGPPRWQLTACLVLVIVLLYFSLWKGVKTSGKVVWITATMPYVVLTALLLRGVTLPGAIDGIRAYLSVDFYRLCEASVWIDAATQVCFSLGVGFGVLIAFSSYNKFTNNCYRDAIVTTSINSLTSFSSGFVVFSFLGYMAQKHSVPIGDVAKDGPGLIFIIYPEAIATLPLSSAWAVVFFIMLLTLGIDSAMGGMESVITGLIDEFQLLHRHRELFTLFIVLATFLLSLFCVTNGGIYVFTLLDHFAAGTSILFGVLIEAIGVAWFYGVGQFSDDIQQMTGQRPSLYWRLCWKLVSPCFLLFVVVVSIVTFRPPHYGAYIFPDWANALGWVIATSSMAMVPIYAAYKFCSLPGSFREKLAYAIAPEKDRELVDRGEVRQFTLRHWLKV

Neuron [21] = assay: Inhibition of tetrodotoxin-sensitive voltage-gated sodium current in E17 Sprague-Dawley rat neurons at 3 uM at holding potential of […] by whole cell patch clamp method; format: functional
[22] = molecular target: Glutamate NMDA receptor; Grin1/Grin2b (Rattus norvegicus, UniProt P35439+Q00960); assay: Inhibition of rat recombinant NR1/NR2B receptor expressed in Xenopus oocytes assessed as inhibition of glutamate and glycine-induced evoked current by two electrode voltage clamp method; format: cell-based, Oocyte
Chain of Glutamate NMDA receptor; Grin1/Grin2b (Q00960 whole entry, other chains not shown): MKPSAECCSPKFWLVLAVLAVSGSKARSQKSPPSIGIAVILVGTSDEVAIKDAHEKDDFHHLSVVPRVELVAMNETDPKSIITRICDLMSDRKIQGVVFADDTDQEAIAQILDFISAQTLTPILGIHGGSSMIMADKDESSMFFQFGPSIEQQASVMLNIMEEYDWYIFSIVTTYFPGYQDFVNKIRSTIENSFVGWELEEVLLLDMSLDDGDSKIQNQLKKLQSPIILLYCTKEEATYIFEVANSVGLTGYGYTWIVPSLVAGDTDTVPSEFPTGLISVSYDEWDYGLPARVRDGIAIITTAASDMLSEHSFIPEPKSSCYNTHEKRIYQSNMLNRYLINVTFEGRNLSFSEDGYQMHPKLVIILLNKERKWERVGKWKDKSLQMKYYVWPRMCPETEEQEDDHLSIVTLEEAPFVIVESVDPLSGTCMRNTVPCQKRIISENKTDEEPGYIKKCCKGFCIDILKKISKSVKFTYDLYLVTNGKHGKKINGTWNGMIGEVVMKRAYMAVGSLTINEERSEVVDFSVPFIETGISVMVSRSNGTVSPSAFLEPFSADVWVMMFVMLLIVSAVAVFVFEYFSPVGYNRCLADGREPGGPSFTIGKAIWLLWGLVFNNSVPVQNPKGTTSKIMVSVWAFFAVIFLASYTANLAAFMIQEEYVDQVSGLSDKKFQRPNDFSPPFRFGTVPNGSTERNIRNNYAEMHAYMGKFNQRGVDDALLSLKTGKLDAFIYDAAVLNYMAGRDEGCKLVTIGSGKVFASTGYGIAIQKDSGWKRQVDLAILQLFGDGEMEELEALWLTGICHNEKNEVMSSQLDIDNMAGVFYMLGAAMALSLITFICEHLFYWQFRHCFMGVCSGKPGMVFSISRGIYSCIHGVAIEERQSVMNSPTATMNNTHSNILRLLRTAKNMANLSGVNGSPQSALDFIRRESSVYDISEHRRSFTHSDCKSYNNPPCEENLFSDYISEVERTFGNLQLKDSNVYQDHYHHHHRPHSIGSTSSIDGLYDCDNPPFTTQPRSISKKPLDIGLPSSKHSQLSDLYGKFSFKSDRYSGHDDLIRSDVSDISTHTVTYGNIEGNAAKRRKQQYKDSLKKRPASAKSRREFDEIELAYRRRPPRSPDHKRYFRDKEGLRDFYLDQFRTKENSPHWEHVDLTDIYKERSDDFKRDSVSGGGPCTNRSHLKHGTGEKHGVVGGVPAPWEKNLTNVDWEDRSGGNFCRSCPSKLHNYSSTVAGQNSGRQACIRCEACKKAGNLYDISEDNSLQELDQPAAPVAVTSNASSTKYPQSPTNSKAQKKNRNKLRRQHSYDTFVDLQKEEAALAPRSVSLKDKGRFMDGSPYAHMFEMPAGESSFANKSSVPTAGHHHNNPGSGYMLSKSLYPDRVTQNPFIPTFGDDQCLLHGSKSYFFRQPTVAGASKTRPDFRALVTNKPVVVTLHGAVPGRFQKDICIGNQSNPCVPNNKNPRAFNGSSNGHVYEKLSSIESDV

Chain of Sodium-dependent serotonin transporter (P31645 whole entry): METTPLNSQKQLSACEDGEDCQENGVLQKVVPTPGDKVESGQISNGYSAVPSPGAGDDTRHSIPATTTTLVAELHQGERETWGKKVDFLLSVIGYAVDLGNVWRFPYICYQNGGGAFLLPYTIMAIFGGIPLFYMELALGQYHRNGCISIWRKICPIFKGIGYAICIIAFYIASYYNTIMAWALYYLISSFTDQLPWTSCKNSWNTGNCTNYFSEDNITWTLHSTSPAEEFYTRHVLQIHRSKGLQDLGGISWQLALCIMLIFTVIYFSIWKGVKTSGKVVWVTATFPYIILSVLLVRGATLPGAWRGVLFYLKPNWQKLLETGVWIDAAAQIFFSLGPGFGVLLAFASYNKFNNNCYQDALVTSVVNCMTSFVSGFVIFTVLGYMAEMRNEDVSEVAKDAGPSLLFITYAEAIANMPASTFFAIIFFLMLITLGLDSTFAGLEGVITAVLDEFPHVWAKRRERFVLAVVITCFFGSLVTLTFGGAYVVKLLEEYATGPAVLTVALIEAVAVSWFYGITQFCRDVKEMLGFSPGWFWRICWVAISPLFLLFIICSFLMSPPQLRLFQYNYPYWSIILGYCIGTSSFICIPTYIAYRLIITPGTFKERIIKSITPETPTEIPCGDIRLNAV

Q: For `CS(=O)(=O)Nc1ccc(OC[C@@H](O)CNCCc2ccc(Cl)c(Cl)c2)cc1`, which IC50 [1] is on record?
A: > 3 µM

Q: And the IC50 [2]?
A: 730 nM

Q: And the IC20 (hERG (KCNH2))?
A: > 174 nM

Q: What about the Activity [3] of the same molecule?
A: inactive

Q: What about the Activity [4] of the same molecule?
A: inactive

Q: And the Activity [5]?
A: inactive

Q: And the Activity [6]?
A: inactive

Q: What about the t1/2 (Plasma) of the same molecule?
A: 1.1 h

Q: And the Activity (Mus musculus [7])?
A: Non-toxic

Q: What about the Activity [8] of the same molecule?
A: inactive

Q: And the Activity [9]?
A: 53 nM

Q: What about the Activity (Rattus norvegicus) of the same molecule?
A: inactive

Q: What about the Activity [10] of the same molecule?
A: inactive

Q: And the fraction unbound [11]?
A: 0.12

Q: And the concentration (Mus musculus [12])?
A: 1000 nM

Q: And the IC50 [13]?
A: > 5 µM

Q: And the IC50 [14]?
A: > 3 µM

Q: And the IC50 [15]?
A: > 5 µM

Q: And the Activity (Neuron [16])?
A: 0.72 nanoampere

Q: And the Activity (Cortical neurone)?
A: Dose-dependent effect

Q: And the inhibition (Mus musculus [17])?
A: 102%

Q: And the IC50 [18]?
A: > 5 µM

Q: And the Activity (Mus musculus [19])?
A: >30%

Q: And the IC50 [20]?
A: 500 nM

Q: And the Activity (Neuron [21])?
A: 1.27 nanoampere

Q: What about the IC50 [22] of the same molecule?
A: 50 nM
